Results from ChEMBL document CHEMBL2016450, “Design, synthesis, and biological evaluation of chalcone oxime derivatives as potential immunosuppressive agents” (Bioorg Med Chem Lett, 2012).
Calls of active or inactive are those of the source. The rule behind the calls is not given here.

Key:
[1] = Cytotoxicity against Balb/c mouse lymph node cells after 48 hrs by MTT assay; assay type: cell-based
Summary of the method: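 Naïve lymph node cells; the CC50 is the concentration giving 50% cell survival. Cyclosporin A served as the reference control.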

[2] = Selectivity index, ratio of CC50 for Balb/c mouse lymph node cells to IC50 for anti-CD3/[…] co-stimulated mouse Balb/c mouse lymph node cells; assay type: functional
Summary of the method: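 The selectivity index is CC50 on unstimulated lymph node cells divided by IC50 for proliferation of anti-CD3/anti-CD28 co-stimulated lymph node cells, both relative to control values.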

[3] = Immunosuppressive activity in anti-CD3/[…] co-stimulated Balb/c mouse lymph node cells assessed as inhibition of cell proliferation after 72 hrs by ELISA; assay type: functional
Summary of the method: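 Lymph node cells co-stimulated with anti-CD3/anti-CD28. The IC50 is the concentration inhibiting proliferation by 50% relative to control values. Cyclosporin A served as the reference control.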

[4] = Induction of apoptosis in anti-CD-3/[…] co-stimulated Balb/c mouse lymph node cells assessed as apoptotic cells at 20 ug/ml after 24 hrs by annexin V/PI staining-based flow cytometric analysis; assay type: functional
Summary of the method: (§1)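 Lymph node cells isolated from naïve mice were cultured with anti-CD3/anti-CD28 plus compound at 10, 20 or 40 µg/mL for 24 h. Cells were stained with Annexin V-FITC/PI and apoptotic cells were counted by flow cytometry.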

Mus musculus [5] = organism: Mus musculus; experiment: Induction of apoptosis in anti-CD-3/[…] co-stimulated Balb/c mouse lymph node cells assessed as apoptotic cells after 24 hrs by annexin V/PI staining-based flow cytometric analysis; assay type: functional; summary of the method: as §1
Mus musculus [6] = organism: Mus musculus; experiment: Induction of apoptosis in anti-CD-3/[…] co-stimulated Balb/c mouse lymph node cells assessed as caspase 3 cleavage product p17 formation after 24 hrs by Western blot analysis; assay type: functional
Summary of the method: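 Anti-CD3/anti-CD28 co-stimulated lymph node cells were treated with compound across a dose series. Lysates were probed by Western blot with an anti-cleaved caspase-3 antibody that recognises the p17 cleavage fragment.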

[7] = Induction of apoptosis in anti-CD-3/[…] co-stimulated Balb/c mouse lymph node cells assessed as apoptotic cells at 40 ug/ml after 24 hrs by annexin V/PI staining-based flow cytometric analysis; assay type: functional; summary of the method: as §1
[8] = Induction of apoptosis in anti-CD-3/[…] co-stimulated Balb/c mouse lymph node cells assessed as apoptotic cells at 10 ug/ml after 24 hrs by annexin V/PI staining-based flow cytometric analysis; assay type: functional; summary of the method: as §1
Mus musculus [9] = organism: Mus musculus; experiment: Induction of apoptosis in anti-CD-3/[…] co-stimulated Balb/c mouse lymph node cells assessed as PARP cleavage at 10 to 40 ug/ml after 24 hrs by Western blot analysis; assay type: functional

For Cc1ccc(C(/C=C/c2ccc(Cl)cc2)=N/O)cc1, the CC50 at 48 h [1] was 21.3 µM, the “Ratio CC50/IC50” value [2] was 1.84 and the IC50 [3] was 11.6 µM.

With Cc1ccc(C(/C=C/c2ccc(Cl)c(Cl)c2)=N/O)cc1 the CC50 at 48 h [1] was 14.7 µM, the “Ratio CC50/IC50” value [2] was 2.32 and the IC50 [3] was 6.34 µM.

In the case of COc1ccc(C(/C=C/c2ccccc2)=N/O)cc1, the CC50 at 48 h [1] is reported as 28.6 µM, the “Ratio CC50/IC50” value [2] is reported as 2.42 and the IC50 [3] is reported as 11.8 µM.

For COc1ccc(C(/C=C/c2ccc(F)cc2)=N/O)cc1, the CC50 at 48 h [1] was 13.5 µM, the “Ratio CC50/IC50” value [2] was 1.23 and the IC50 [3] was 11 µM.

With COc1ccc(/C=C/C(=N\O)c2ccc(Br)cc2)cc1 the CC50 at 48 h [1] was 23.7 µM, the “Ratio CC50/IC50” value [2] was >4.75 and the IC50 [3] was < 5 µM.

In the case of COc1ccc(C(/C=C/c2ccc(Cl)cc2)=N/O)cc1, the CC50 at 48 h [1] is reported as 291 µM, the “Ratio CC50/IC50” value [2] is reported as 25.31 and the IC50 [3] is reported as 11.5 µM.

In the case of O/N=C(\C=C\c1ccc(Cl)c(Cl)c1)c1ccc(Br)cc1, the CC50 at 48 h [1] is reported as < 5 µM and the IC50 [3] is reported as < 5 µM.

For COc1ccc(C(=O)/C=C/c2ccc(Br)cc2)cc1, the CC50 at 48 h [1] was 93.7 µM, the “Ratio CC50/IC50” value [2] was 3.73 and the IC50 [3] was 25.1 µM.

For COc1ccc(C(/C=C/c2ccc(Br)cc2)=N/O)cc1, the Activity [4] was 32.25%, the CC50 at 48 h [1] was 737 µM and the “Ratio CC50/IC50” value [2] was 52.93. The Activity (Mus musculus [5]) was “Dose-dependent effect”, the IC50 [3] was 13.9 µM and the Activity (Mus musculus [6]) was “Dose-dependent effect”. The Activity [7] was 40.63% and the Activity [8] was 22.71%.

For O/N=C(\C=C\c1ccc(F)cc1)c1ccc(Cl)cc1, the CC50 at 48 h [1] was 11.5 µM, the “Ratio CC50/IC50” value [2] was 1.08 and the IC50 [3] was 10.6 µM.

With COc1ccc(/C=C/C(=N\O)c2ccc(Cl)cc2)cc1 the CC50 at 48 h [1] was 24.3 µM, the “Ratio CC50/IC50” value [2] was 4.16 and the IC50 [3] was 5.85 µM.

In the case of O/N=C(\C=C\c1ccc(F)cc1)c1ccc(Br)cc1, the CC50 at 48 h [1] is reported as 20.3 µM, the “Ratio CC50/IC50” value [2] is reported as 1.53 and the IC50 [3] is reported as 13.3 µM.

In the case of Cc1ccc(C(/C=C/c2ccc(F)cc2)=N/O)cc1, the CC50 at 48 h [1] is reported as 13.2 µM, the “Ratio CC50/IC50” value [2] is reported as 1.17 and the IC50 [3] is reported as 11.2 µM.

In the case of Cc1ccc(C(/C=C/c2ccc(Br)cc2)=N/O)cc1, the CC50 at 48 h [1] is reported as 34.2 µM, the “Ratio CC50/IC50” value [2] is reported as 2.94 and the IC50 [3] is reported as 11.6 µM.

For COc1ccc(/C=C/C(=N\O)c2ccc(OC)cc2)cc1, the Activity [4] was 34.05%, the CC50 at 48 h [1] was 2170 µM and the “Ratio CC50/IC50” value [2] was 176.69. For the same compound, the Activity (Mus musculus [5]) was “Dose-dependent effect”, the IC50 [3] was 12.3 µM and the Activity (Mus musculus [6]) was “Dose-dependent effect”. For the same compound, the Activity [7] was 96.46%, the Activity (Mus musculus [9]) was “Active” and the Activity [8] was 25.83%.

For O/N=C(\C=C\c1ccc(Cl)cc1)c1ccc(F)cc1, the CC50 at 48 h [1] was 14.8 µM, the “Ratio CC50/IC50” value [2] was 1.36 and the IC50 [3] was 10.9 µM.

In the case of O/N=C(\C=C\c1ccc(Cl)cc1)c1ccc(Br)cc1, the CC50 at 48 h [1] is reported as 24.7 µM, the “Ratio CC50/IC50” value [2] is reported as 1.68 and the IC50 [3] is reported as 14.7 µM.

In the case of COc1ccc(C(/C=C/c2cccs2)=N/O)cc1, the CC50 at 48 h [1] is reported as 10.6 µM, the “Ratio CC50/IC50” value [2] is reported as 1.25 and the IC50 [3] is reported as 8.49 µM.

With O/N=C(\C=C\c1cccs1)c1ccc(Br)cc1 the CC50 at 48 h [1] was 15.3 µM, the “Ratio CC50/IC50” value [2] was 1.38 and the IC50 [3] was 11.2 µM.

For O/N=C(\C=C\c1cccs1)c1ccc(Cl)cc1, the CC50 at 48 h [1] was 11.8 µM, the “Ratio CC50/IC50” value [2] was 1.23 and the IC50 [3] was 9.59 µM.

With COc1ccc(/C=C/C(=N\O)c2ccc(C)cc2)cc1 the CC50 at 48 h [1] was 117 µM, the “Ratio CC50/IC50” value [2] was 18.82 and the IC50 [3] was 6.24 µM.

In the case of O/N=C(\C=C\c1ccc(Cl)cc1)c1ccc(Cl)cc1, the CC50 at 48 h [1] is reported as 14.1 µM, the “Ratio CC50/IC50” value [2] is reported as 1.54 and the IC50 [3] is reported as 9.15 µM.

For COc1ccc(/C=C/C(=O)c2ccc(OC)cc2)cc1 [4,4'-DIMETHOXYCHALCONE], the CC50 at 48 h [1] was 1790 µM, the “Ratio CC50/IC50” value [2] was 75.98 and the IC50 [3] was 23.6 µM.

In the case of COc1ccc(C(/C=C/c2ccc(Cl)cc2Cl)=N/O)cc1, the CC50 at 48 h [1] is reported as 25 µM, the “Ratio CC50/IC50” value [2] is reported as 2.24 and the IC50 [3] is reported as 11.2 µM.
